Measured values reported in ChEMBL document CHEMBL3132745, “Synthesis and Antimicrobial Activities of His(2-aryl)-Arg and Trp-His(2-aryl) Classes of Dipeptidomimetics” (Medchemcomm, 2014).
Converted amounts (≈) assume the structure as drawn. The source made the active and inactive calls.

Experiments:
[1] = system: Nakaseomyces glabratus; test: Antifungal activity against Candida glabrata assessed as growth inhibition; type: functional, organism-based
[2] = Selectivity index, ratio of cytotoxicity against human BT549 cells to IC50 for Cryptococcus neoformans ATCC 90113; type: toxicity, cell-based, BT-549; conditions: read-out: Selectivity Index
[3] = system: Cryptococcus neoformans; test: Antifungal activity against Cryptococcus neoformans ATCC 90113 assessed as growth inhibition after 70-74 hrs by CLSI method; type: functional, organism-based; conditions: Cryptococcus neoformans, ATCC 90113; for IC50: read-out: IC50
[4] = system: KB; test: Cytotoxicity against human KB cells assessed as cell viability after 48 hrs by neutral red uptake assay; type: cell-based
Outline: (§1)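 Neutral red uptake assay on human cancer lines (SK-MEL, KB, BT-549, SK-OV-3) and noncancerous mammalian cells (VERO, LLC-PK1). Highest tested concentration was 10 µg/mL.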

[5] = Selectivity index, ratio of cytotoxicity against human KB cells to IC50 for Cryptococcus neoformans ATCC 90113; type: toxicity, cell-based; conditions: read-out: Selectivity Index
[6] = system: SK-OV-3; test: Cytotoxicity against human SKOV3 cells assessed as cell viability after 48 hrs by neutral red uptake assay; type: cell-based; conditions: sk-ov-3, 48 h; outline: as §1
[7] = Selectivity index, ratio of cytotoxicity against african green monkey Vero cells to IC50 for Cryptococcus neoformans ATCC 90113; type: toxicity, cell-based; conditions: read-out: Selectivity Index
[8] = system: Escherichia coli; test: Antibacterial activity against Escherichia coli ATCC 35218 assessed as growth inhibition after 16-20 hrs by CLSI method; type: functional, organism-based
[9] = Selectivity index, ratio of cytotoxicity against human SK-MEL cells to IC50 for Cryptococcus neoformans ATCC 90113; type: toxicity, cell-based; conditions: read-out: Selectivity Index
[10] = system: LLC-PK1; test: Cytotoxicity against pig LLC-PK1 cells assessed as cell viability after 48 hrs by neutral red uptake assay; type: cell-based, Sus scrofa; conditions: llc-pk1, 48 h; outline: as §1
[11] = system: Candida albicans; test: Antifungal activity against Candida albicans assessed as growth inhibition; type: functional, organism-based
[12] = system: Vero; test: Cytotoxicity against african green monkey Vero cells assessed as cell viability after 48 hrs by neutral red uptake assay; type: cell-based; conditions: chlorocebus sabaeus; outline: as §1
[13] = Selectivity index, ratio of cytotoxicity against pig LLC-PK1 cells to IC50 for Cryptococcus neoformans ATCC 90113; type: toxicity, cell-based; conditions: read-out: Selectivity Index
[14] = system: Staphylococcus aureus; test: Antibacterial activity against Staphylococcus aureus ATCC 29213 assessed as growth inhibition after 16-20 hrs by CLSI method; type: functional, organism-based
[15] = system: Aspergillus fumigatus; test: Antifungal activity against Aspergillus fumigatus assessed as growth inhibition; type: functional, organism-based
[16] = system: Staphylococcus aureus; test: Antibacterial activity against methicillin-resistant Staphylococcus aureus ATCC 33591 assessed as growth inhibition after 16-20 hrs by CLSI method; type: functional, organism-based
[17] = system: Pichia kudriavzevii; test: Antifungal activity against Candida krusei assessed as growth inhibition; type: functional, organism-based
[18] = system: BT-549; test: Cytotoxicity against human BT549 cells assessed as cell viability after 48 hrs by neutral red uptake assay; type: cell-based; conditions: bt-549, 48 h; outline: as §1
[19] = Selectivity index, ratio of cytotoxicity against human SKOV3 cells to IC50 for Cryptococcus neoformans ATCC 90113; type: toxicity, cell-based, SK-OV-3; conditions: read-out: Selectivity Index
[20] = system: SK-MEL; test: Cytotoxicity against human SK-MEL cells assessed as cell viability after 48 hrs by neutral red uptake assay; type: cell-based; outline: as §1
[21] = Staphylococcus aureus, ATCC 33591
[22] = Staphylococcus aureus, ATCC 33591, read-out: IC50

Structure (SMILES)	growth inhibition (GI) [1]	selectivity ratio [2]	MFC [3] [µg/mL]	MIC [3] [µg/mL]	IC50 [3] [µg/mL]	Activity [4] [µg/mL]	selectivity ratio [5]	Activity [6] [µg/mL]	selectivity ratio [7]	growth inhibition (GI) [8]	selectivity ratio [9]	Activity [10] [µg/mL]	growth inhibition (GI) [11]	Activity [12] [µg/mL]	selectivity ratio [13]	IC50 [14] [µg/mL]	MBC [14]	MIC [14]	growth inhibition (GI) [15]	growth inhibition (GI) [17]	also measured
N=C(N)NCCC[C@H](NC(=O)[C@@H](N)Cc1c[nH]c(-c2ccc(-c3ccccc3)cc2)n1)C(=O)NCc1ccccc1	inactive	> 50	0.31 (≈ 0.561 µM)	0.31 (≈ 0.561 µM)	0.2 (≈ 0.362 µM)	> 10	> 50	> 10	> 50	inactive	> 50	> 10	inactive	> 10	> 50	12.8 (≈ 23.2 µM)	inactive	inactive	inactive	inactive	IC50 [16]: Not Active; MBC [16]: inactive; MIC [16]: inactive; Activity [18]: > 10 µg/mL; selectivity ratio [19]: > 50; Activity [20]: > 10 µg/mL
N[C@@H](Cc1c[nH]c2ccccc12)C(=O)N[C@@H](Cc1c[nH]c(-c2ccc(-c3ccccc3)cc2)n1)C(=O)NCc1ccccc1	inactive	> 18.5	1.25 (≈ 2.15 µM)	1.25 (≈ 2.15 µM)	0.54 (≈ 0.927 µM)	> 10	> 18.5	> 10	> 18.5	inactive	> 18.5	> 10	inactive	> 10	> 18.5	2.6 (≈ 4.46 µM)	20 µg/mL (≈ 34.3 µM)	5 µg/mL (≈ 8.58 µM)	inactive	inactive	MBC [16, 21]: 20 µg/mL (≈ 34.3 µM); MIC [16, 21]: 10 µg/mL (≈ 17.2 µM); IC50 [16, 22]: 4.31 µg/mL (≈ 7.4 µM); Activity [18]: > 10 µg/mL; selectivity ratio [19]: > 18.5; Activity [20]: > 10 µg/mL
CC(C)(C)c1ccc(-c2nc(C[C@H](NC(=O)[C@@H](N)Cc3c[nH]c4ccccc34)C(=O)NCc3ccccc3)c[nH]2)cc1	inactive	> 2.21	10 (≈ 17.8 µM)	10 (≈ 17.8 µM)	4.53 (≈ 8.05 µM)	> 10	> 2.21	> 10	> 2.21	inactive	> 2.21	> 10	inactive	> 10	> 2.21	11.7 (≈ 20.7 µM)	inactive	20 µg/mL (≈ 35.5 µM)	inactive	inactive	IC50 [16]: Not Active; MBC [16]: inactive; MIC [16]: inactive; Activity [18]: > 10 µg/mL; selectivity ratio [19]: > 2.21; Activity [20]: > 10 µg/mL
CC(C)(C)OC(=O)N[C@@H](Cc1c[nH]c(-c2ccc(C(C)(C)C)cc2)n1)C(=O)N[C@@H](CCCNC(=N)N)C(=O)NCc1ccccc1	inactive	> 4.1	2.5 (≈ 3.95 µM)	2.5 (≈ 3.95 µM)	2.42 (≈ 3.82 µM)	> 10	> 4.1	> 10	> 4.1	inactive	> 4.1	> 10	inactive	> 10	> 4.1	5.95 (≈ 9.4 µM)	inactive	10 µg/mL (≈ 15.8 µM)	inactive	inactive	MBC [16]: inactive; MIC [16, 21]: 20 µg/mL (≈ 31.6 µM); IC50 [16, 22]: 9.32 µg/mL (≈ 14.7 µM); Activity [18]: > 10 µg/mL; selectivity ratio [19]: > 4.1; Activity [20]: > 10 µg/mL
